# ChEMBL document CHEMBL1221342, “Synthesis and in vitro antitumor activity of new 4,5-dihydropyrazole derivatives” (Bioorg Med Chem, 2010)
# Assays:
# Type in all cases: functional
# [1] = Growth inhibition of human […] cells after 48 hrs by SRB assay
# Summary of the method: (§1)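 NCI 60-cell-line screen. Cells grown in RPMI1640 with 5% fetal calf serum and 2 mM L-glutamine, with inoculum density set by cell line. Preincubated 24 h, then given compound in DMSO at 10^-4 to 10^-8 M (five 10-fold steps) for 48 h continuous exposure. Growth measured by SRB protein assay. GI50, TGI and LC50 reported as –log molar.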
# BT-549 = assay: Growth inhibition of human BT549 cells after 48 hrs by SRB assay; settings: BT-549, 48 h; summary of the method: as §1
# HT-29 = assay: Growth inhibition of human HT-29 cells after 48 hrs by SRB assay; settings: HT-29, 48 h; summary of the method: as §1
# U-251 = assay: Growth inhibition of human U251 cells after 48 hrs by SRB assay; settings: U-251, 48 h; summary of the method: as §1
# T47D = assay: Growth inhibition of human T47D cells after 48 hrs by SRB assay; summary of the method: as §1
# SK-MEL-5 = assay: Growth inhibition of human SK-MEL-5 cells after 48 hrs by SRB assay; settings: SK-MEL-5, 48 h; summary of the method: as §1
# [2] = Growth inhibition of human Hs 578T cells after 48 hrs by SRB assay; summary of the method: as §1
# HL-60(TB) = assay: Growth inhibition of human HL-60(TB) cells after 48 hrs by SRB assay; settings: HL-60, 48 h
# Summary of the method: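 NCI 60-cell-line screen: cells grown in RPMI1640 with 5% fetal calf serum and 2 mM L-glutamine, preincubated 24 h, then exposed to compound in DMSO at five concentrations (10^-4 to 10^-8 M) for 48 h continuous exposure. Growth estimated by sulforhodamine B protein assay; reported as pGI50 (-log molar concentration inhibiting net cell growth by 50%).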
# UACC-62 = assay: Growth inhibition of human UACC62 cells after 48 hrs by SRB assay; settings: UACC-62, 48 h; summary of the method: as §1
# EKVX = assay: Growth inhibition of human EKVX cells after 48 hrs by SRB assay; summary of the method: as §1
# SF-539 = assay: Growth inhibition of human SF539 cells after 48 hrs by SRB assay; settings: SF-539, 48 h; summary of the method: as §1
# PC-3 = assay: Growth inhibition of human PC3 cells after 48 hrs by SRB assay; settings: PC-3, 48 h; summary of the method: as §1
# KM12 = assay: Growth inhibition of human KM12 cells after 48 hrs by SRB assay; settings: KM12, 48 h; summary of the method: as §1
# CCRF-CEM = assay: Growth inhibition of human CCRF-CEM cells after 48 hrs by SRB assay; summary of the method: as §1
# HOP-62 = assay: Growth inhibition of human HOP62 cells after 48 hrs by SRB assay; settings: HOP-62, 48 h; summary of the method: as §1
# HCT-116 = assay: Growth inhibition of human HCT116 cells after 48 hrs by SRB assay; settings: HCT-116, 48 h; summary of the method: as §1
# HCC 2998 = assay: Growth inhibition of human HCC2998 cells after 48 hrs by SRB assay; settings: HCC 2998, 48 h; summary of the method: as §1
# MCF7 = assay: Growth inhibition of human MCF7 cells after 48 hrs by SRB assay; settings: MCF7, 48 h; summary of the method: as §1
# COLO 205 = assay: Growth inhibition of human COLO205 cells after 48 hrs by SRB assay; settings: COLO 205, 48 h; summary of the method: as §1
# SF-295 = assay: Growth inhibition of human SF295 cells after 48 hrs by SRB assay; settings: SF-295, 48 h; summary of the method: as §1
# IGROV-1 = assay: Growth inhibition of human IGROV1 cells after 48 hrs by SRB assay; settings: IGROV-1, 48 h; summary of the method: as §1
# K562 = assay: Growth inhibition of human K562 cells after 48 hrs by SRB assay; settings: K562, 48 h; summary of the method: as §1
# SF-268 = assay: Growth inhibition of human SF268 cells after 48 hrs by SRB assay; settings: SF-268, 48 h; summary of the method: as §1
# TK-10 = assay: Growth inhibition of human TK10 cells after 48 hrs by SRB assay; settings: TK-10, 48 h; summary of the method: as §1
# A498 = assay: Growth inhibition of human A498 cells after 48 hrs by SRB assay; settings: A498, 48 h; summary of the method: as §1
# MDA-MB-435 = assay: Growth inhibition of human MDA-MB-435 cells after 48 hrs by SRB assay; settings: MDA-MB-435, 48 h; summary of the method: as §1
# OVCAR-8 = assay: Growth inhibition of human OVCAR8 cells after 48 hrs by SRB assay; settings: OVCAR-8, 48 h; summary of the method: as §1
# SK-OV-3 = assay: Growth inhibition of human SKOV3 cells after 48 hrs by SRB assay; settings: SK-OV-3, 48 h; summary of the method: as §1
# OVCAR-3 = assay: Growth inhibition of human OVCAR-3 cells after 48 hrs by SRB assay; settings: OVCAR-3, 48 h; summary of the method: as §1
# MOLT-4 = assay: Growth inhibition of human MOLT4 cells after 48 hrs by SRB assay; settings: MOLT-4, 48 h; summary of the method: as §1
# OVCAR-4 = assay: Growth inhibition of human OVCAR4 cells after 48 hrs by SRB assay; settings: OVCAR-4, 48 h; summary of the method: as §1
# RXF 393 = assay: Growth inhibition of human RXF393 cells after 48 hrs by SRB assay; settings: RXF 393, 48 h; summary of the method: as §1
# Malme-3M = assay: Growth inhibition of human MALME-3M cells after 48 hrs by SRB assay; summary of the method: as §1
# NCI/ADR-RES = assay: Growth inhibition of human NCI/ADR-RES cells after 48 hrs by SRB assay; summary of the method: as §1
# NCI-H460 = assay: Growth inhibition of human NCI-H460 cells after 48 hrs by SRB assay; settings: NCI-H460, 48 h; summary of the method: as §1
# UO-31 = assay: Growth inhibition of human UO31 cells after 48 hrs by SRB assay; settings: UO-31, 48 h; summary of the method: as §1
smiles,measurement,setting,value
COc1cc(C2=NNC(c3ccc(N(C)C)cc3)C2)cc(OC)c1OC (stereo unspecified),GI50,[1],1.58 µM
same,TGI,[1]; read-out: pTGI (converted),12.6 µM
same,GI50,BT-549,0.794 µM
same,TGI,BT-549; read-out: pTGI (converted),10 µM
same,GI50,HT-29,0.631 µM
same,TGI,HT-29; read-out: pTGI (converted),> 100 µM
same,GI50,U-251,0.631 µM
same,TGI,U-251; read-out: pTGI (converted),> 100 µM
same,GI50,T47D,20 µM
same,TGI,T47D; read-out: pTGI (converted),> 100 µM
same,GI50,SK-MEL-5,2 µM
same,TGI,SK-MEL-5; read-out: pTGI (converted),6.31 µM
same,GI50,[2],2.51 µM
same,TGI,[2]; read-out: pTGI (converted),6.31 µM
same,GI50,HL-60(TB),1.58 µM
same,TGI,HL-60(TB); read-out: pTGI (converted),5.01 µM
same,GI50,UACC-62,3.98 µM
same,TGI,UACC-62; read-out: pTGI (converted),> 100 µM
same,GI50,EKVX,2 µM
same,TGI,EKVX; read-out: pTGI (converted),6.31 µM
same,GI50,SF-539,0.501 µM
same,TGI,SF-539; read-out: pTGI (converted),3.16 µM
same,GI50,PC-3,0.794 µM
same,TGI,PC-3; read-out: pTGI (converted),> 100 µM
same,GI50,KM12,0.501 µM
same,TGI,KM12; read-out: pTGI (converted),12.6 µM
same,GI50,CCRF-CEM,1.58 µM
same,TGI,CCRF-CEM; read-out: pTGI (converted),6.31 µM
same,GI50,HOP-62,1.26 µM
same,TGI,HOP-62; read-out: pTGI (converted),> 100 µM
same,GI50,HCT-116,2 µM
same,TGI,HCT-116; read-out: pTGI (converted),20 µM
same,GI50,HCC 2998,1.58 µM
same,TGI,HCC 2998; read-out: pTGI (converted),5.01 µM
same,GI50,MCF7,0.398 µM
same,TGI,MCF7; read-out: pTGI (converted),> 100 µM
same,GI50,COLO 205,2.51 µM
same,TGI,COLO 205; read-out: pTGI (converted),12.6 µM
same,GI50,SF-295,0.251 µM
same,TGI,SF-295; read-out: pTGI (converted),0.794 µM
same,GI50,IGROV-1,0.501 µM
same,TGI,IGROV-1; read-out: pTGI (converted),3.16 µM
same,GI50,K562,0.398 µM
same,TGI,K562; read-out: pTGI (converted),79.4 µM
same,GI50,SF-268,2 µM
same,TGI,SF-268; read-out: pTGI (converted),> 100 µM
same,GI50,TK-10,10 µM
same,TGI,TK-10; read-out: pTGI (converted),> 100 µM
same,GI50,A498,3.16 µM
same,TGI,A498; read-out: pTGI (converted),7.94 µM
same,GI50,MDA-MB-435,1 µM
same,GI50,OVCAR-8,3.98 µM
same,TGI,OVCAR-8; read-out: pTGI (converted),> 100 µM
same,GI50,SK-OV-3,3.98 µM
same,TGI,SK-OV-3; read-out: pTGI (converted),> 100 µM
same,GI50,OVCAR-3,6.31 µM
same,TGI,OVCAR-3; read-out: pTGI (converted),> 100 µM
same,GI50,MOLT-4,3.16 µM
same,TGI,MOLT-4; read-out: pTGI (converted),12.6 µM
same,GI50,OVCAR-4,15.8 µM
same,TGI,OVCAR-4; read-out: pTGI (converted),> 100 µM
same,GI50,RXF 393,1.26 µM
same,TGI,RXF 393; read-out: pTGI (converted),5.01 µM
same,GI50,Malme-3M,7.94 µM
same,TGI,Malme-3M; read-out: pTGI (converted),> 100 µM
same,GI50,NCI/ADR-RES,2 µM
same,TGI,NCI/ADR-RES; read-out: pTGI (converted),> 100 µM
same,GI50,NCI-H460,1.26 µM
same,TGI,NCI-H460; read-out: pTGI (converted),6.31 µM
same,GI50,UO-31,5.01 µM
same,TGI,UO-31; read-out: pTGI (converted),50.1 µM
